# Assay results from ChEMBL document CHEMBL5303300, “EUbOPEN Chemogenomics Library - Multiplex” (2023).
# Several values for one entry are separate records, joined by “and”; a condition that tells them apart may be missing. Equal values may be shown once.
# Test system: Fibroblast
# Assay: Multiplex assay against human fibroblast
# Type: toxicity, cell-based
# Conditions: number of replicates 2
# In short: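 Live cells were stained at seeding with Hoechst33342, BioTracker Green Microtubule Cytoskeleton Dye, MitoTracker Red and Annexin V Alexa Fluor 680. Following compound addition, they were imaged on a CQ1 microscope at 37°C and 5% CO2 and gated by CellPathfinder machine learning into Hoechst high-intensity objects or normal cells, with normal cells split into healthy, pyknosed or fragmented nuclei and pyknosed cells into mitotic or apoptotic. Tubulin, mitochondrial-mass and membrane-permeability phenotypes are per cents of healthy-nucleus cells.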
# [1] = 12 h, 1 µM, compound concentration 1 uM
# [2] = 12 h, 10 µM, compound concentration 10 uM
# [3] = 24 h, 1 µM, compound concentration 1 uM
# [4] = 24 h, 10 µM, compound concentration 10 uM
# [5] = 48 h, 1 µM, compound concentration 1 uM
# [6] = 48 h, 10 µM, compound concentration 10 uM
smiles,measurement,setting,value
O=C1Nc2ccc(C(=O)c3ccco3)cc2C1=Cc1cc(Cl)c(O)c(Cl)c1 [GW406108X],Population Apoptotic (%),[1],28% and 31%
same,Population Fragmented Nuclei (%),[1],8% and 6%
same,Population Healthy Nuclei (%),[1],65% and 68%
same,Population Hoechst High Intensity Objects (%),[1],0%
same,Population Membrane Permeable-Phenotype (%),[1],6%
same,Population Mitochondria Different-Phenotype (%),[1],1%
same,Population Mitotic Cells (%),[1],71% and 68%
same,Population Normal (%),[1],99% and 100%
same,Population Pyknosed Nuclei (%),[1],25% and 24%
same,Population Tubulin-Different-Phenotype (%),[1],16% and 8%
same,Total Cell Count,[1],224 and 230
same,Population Apoptotic (%),[2],44% and 41%
same,Population Fragmented Nuclei (%),[2],8% and 11%
same,Population Healthy Nuclei (%),[2],69% and 67%
same,Population Hoechst High Intensity Objects (%),[2],0% and 2%
same,Population Membrane Permeable-Phenotype (%),[2],6% and 5%
same,Population Mitochondria Different-Phenotype (%),[2],0% and 2%
same,Population Mitotic Cells (%),[2],55% and 58%
same,Population Normal (%),[2],100% and 97%
same,Population Pyknosed Nuclei (%),[2],21% and 20%
same,Population Tubulin-Different-Phenotype (%),[2],18% and 14%
same,Total Cell Count,[2],178 and 206
same,Population Apoptotic (%),[3],46% and 45%
same,Population Fragmented Nuclei (%),[3],8% and 9%
same,Population Healthy Nuclei (%),[3],72%
same,Population Hoechst High Intensity Objects (%),[3],0%
same,Population Membrane Permeable-Phenotype (%),[3],5% and 4%
same,Population Mitochondria Different-Phenotype (%),[3],0% and 1%
same,Population Mitotic Cells (%),[3],53% and 55%
same,Population Normal (%),[3],100%
same,Population Pyknosed Nuclei (%),[3],18% and 17%
same,Population Tubulin-Different-Phenotype (%),[3],15% and 10%
same,Total Cell Count,[3],248 and 224
same,Population Apoptotic (%),[4],58% and 43%
same,Population Fragmented Nuclei (%),[4],7% and 17%
same,Population Healthy Nuclei (%),[4],71% and 54%
same,Population Hoechst High Intensity Objects (%),[4],0% and 1%
same,Population Membrane Permeable-Phenotype (%),[4],9% and 10%
same,Population Mitochondria Different-Phenotype (%),[4],1%
same,Population Mitotic Cells (%),[4],41% and 56%
same,Population Normal (%),[4],100% and 98%
same,Population Pyknosed Nuclei (%),[4],21% and 28%
same,Population Tubulin-Different-Phenotype (%),[4],27% and 23%
same,Total Cell Count,[4],169 and 205
same,Population Apoptotic (%),[5],70% and 55%
same,Population Fragmented Nuclei (%),[5],10% and 9%
same,Population Healthy Nuclei (%),[5],76% and 77%
same,Population Hoechst High Intensity Objects (%),[5],0%
same,Population Membrane Permeable-Phenotype (%),[5],9% and 3%
same,Population Mitochondria Different-Phenotype (%),[5],0%
same,Population Mitotic Cells (%),[5],29% and 44%
same,Population Normal (%),[5],100%
same,Population Pyknosed Nuclei (%),[5],12%
same,Population Tubulin-Different-Phenotype (%),[5],15% and 5%
same,Total Cell Count,[5],242 and 224
same,Population Apoptotic (%),[6],61% and 68%
same,Population Fragmented Nuclei (%),[6],11% and 16%
same,Population Healthy Nuclei (%),[6],66% and 56%
same,Population Hoechst High Intensity Objects (%),[6],0% and 1%
same,Population Membrane Permeable-Phenotype (%),[6],12% and 10%
same,Population Mitochondria Different-Phenotype (%),[6],0% and 1%
same,Population Mitotic Cells (%),[6],38% and 31%
same,Population Normal (%),[6],100% and 98%
same,Population Pyknosed Nuclei (%),[6],22% and 26%
same,Population Tubulin-Different-Phenotype (%),[6],36% and 31%
same,Total Cell Count,[6],163 and 205
COc1ccc2cc(S(=O)(=O)N[C@H](CC(=O)N[C@H](Cc3ccc(CN4[C@H](C)CCC[C@@H]4C)cc3)C(=O)N(C)C(C)C)c3ccc4c(c3)OCO4)ccc2c1.Cl,Population Apoptotic (%),[1],31% and 54%
same,Population Fragmented Nuclei (%),[1],17% and 21%
same,Population Healthy Nuclei (%),[1],61% and 62%
same,Population Hoechst High Intensity Objects (%),[1],0%
same,Population Membrane Permeable-Phenotype (%),[1],6% and 11%
same,Population Mitochondria Different-Phenotype (%),[1],2% and 1%
same,Population Mitotic Cells (%),[1],68% and 45%
same,Population Normal (%),[1],100%
same,Population Pyknosed Nuclei (%),[1],20% and 16%
same,Population Tubulin-Different-Phenotype (%),[1],66% and 52%
same,Total Cell Count,[1],155 and 275
same,Population Apoptotic (%),[2],57% and 44%
same,Population Fragmented Nuclei (%),[2],26% and 14%
same,Population Healthy Nuclei (%),[2],52% and 66%
same,Population Hoechst High Intensity Objects (%),[2],0%
same,Population Membrane Permeable-Phenotype (%),[2],20% and 17%
same,Population Mitochondria Different-Phenotype (%),[2],21% and 16%
same,Population Mitotic Cells (%),[2],42% and 55%
same,Population Normal (%),[2],99%
same,Population Pyknosed Nuclei (%),[2],20% and 19%
same,Population Tubulin-Different-Phenotype (%),[2],97% and 84%
same,Total Cell Count,[2],160 and 258
same,Population Apoptotic (%),[3],43% and 66%
same,Population Fragmented Nuclei (%),[3],25% and 28%
same,Population Healthy Nuclei (%),[3],61% and 59%
same,Population Hoechst High Intensity Objects (%),[3],0%
same,Population Membrane Permeable-Phenotype (%),[3],0% and 5%
same,Population Mitochondria Different-Phenotype (%),[3],12% and 10%
same,Population Mitotic Cells (%),[3],56% and 33%
same,Population Normal (%),[3],100%
same,Population Pyknosed Nuclei (%),[3],13% and 12%
same,Population Tubulin-Different-Phenotype (%),[3],64% and 56%
same,Total Cell Count,[3],171 and 286
same,Population Apoptotic (%),[4],80%
same,Population Fragmented Nuclei (%),[4],20% and 16%
same,Population Healthy Nuclei (%),[4],56% and 57%
same,Population Hoechst High Intensity Objects (%),[4],1% and 0%
same,Population Membrane Permeable-Phenotype (%),[4],14% and 7%
same,Population Mitochondria Different-Phenotype (%),[4],42% and 56%
same,Population Mitotic Cells (%),[4],19% and 20%
same,Population Normal (%),[4],98% and 99%
same,Population Pyknosed Nuclei (%),[4],23% and 25%
same,Population Tubulin-Different-Phenotype (%),[4],93% and 92%
same,Total Cell Count,[4],159 and 220
same,Population Apoptotic (%),[5],77% and 72%
same,Population Fragmented Nuclei (%),[5],36% and 29%
same,Population Healthy Nuclei (%),[5],53% and 64%
same,Population Hoechst High Intensity Objects (%),[5],0%
same,Population Membrane Permeable-Phenotype (%),[5],2% and 3%
same,Population Mitochondria Different-Phenotype (%),[5],9% and 7%
same,Population Mitotic Cells (%),[5],22% and 27%
same,Population Normal (%),[5],99% and 100%
same,Population Pyknosed Nuclei (%),[5],9% and 5%
same,Population Tubulin-Different-Phenotype (%),[5],28% and 50%
same,Total Cell Count,[5],326 and 194
same,Population Apoptotic (%),[6],88% and 86%
same,Population Fragmented Nuclei (%),[6],24% and 18%
same,Population Healthy Nuclei (%),[6],62% and 65%
same,Population Hoechst High Intensity Objects (%),[6],5% and 9%
same,Population Membrane Permeable-Phenotype (%),[6],8% and 10%
same,Population Mitochondria Different-Phenotype (%),[6],46% and 55%
same,Population Mitotic Cells (%),[6],11% and 13%
same,Population Normal (%),[6],94% and 90%
same,Population Pyknosed Nuclei (%),[6],12% and 15%
same,Population Tubulin-Different-Phenotype (%),[6],87% and 83%
same,Total Cell Count,[6],138 and 202
